Assay results gathered from unrelated publications.
Compare with care: the assays were run in different laboratories.
PFF0160c: Dihydroorotate dehydrogenase (quinone), mitochondrial (PFF0160c, Plasmodium falciparum, UniProt Q08210)
Nectin-4: Nectin-4 (Homo sapiens, UniProt Q96NY8)
PFF0160c E182D: Dihydroorotate dehydrogenase (quinone), mitochondrial (PFF0160c, Plasmodium falciparum, UniProt Q08210, E182D)
Oprm1: Mu-type opioid receptor (Oprm1, Mus musculus, UniProt P42866)
SIGMAR1: Sigma non-opioid intracellular receptor 1 (SIGMAR1, Homo sapiens, UniProt Q99720)

| SMILES | target | test | quantity | value |
| --- | --- | --- | --- | --- |
| CCC(c1ccccc1)c1nn2c(-c3cccs3)nnc2s1 (stereo not drawn) | PFF0160c | enzyme activity, inhibitor, absorbance | IC50 | 158 nM |
| CCCC[C@@H]1NC(=O)[C@H](Cc2ccc(O)cc2)NC(=O)[C@@H]2CCCN2C(=O)[C@H](CC(=O)O)NC(=O)[C@H](C)NC(=O)[C@H](Cc2ccccc2)NC(=O)[C@@H]2CSCCC(=O)N3CN(CN(C3)C(=O)CCSC[C@@H](C(=O)N[C@@H](CNC(=O)CCc3cn(CCOCCOCCOCCOCCOCCOCCOCCOCCOCCOCCOCCOCCOCCOCCOCCOCCOCCOCCOCCOCCOCCOCCOCCNC(=O)N[C@H]4CSCCC(=O)N5CN6CN(C5)C(=O)CCSC[C@H](NC(=O)[C@@H](CC(=O)O)NC(=O)[C@H](Cc5cccc7ccccc57)NC(=O)[C@@H]5CCCN5C4=O)C(=O)N[C@@H](CCSC)C(=O)N[C@@H](CCCCNC(=N)N)C(=O)N[C@@H](CC(=O)O)C(=O)N[C@@H](Cc4c[nH]c5ccccc45)C(=O)N[C@@H](CO)C(=O)N[C@@H]([C@@H](C)O)C(=O)N4CCC[C@H]4C(=O)N4C[C@H](O)C[C@H]4C(=O)N[C@@H](Cc4c[nH]c5ccccc45)C(=O)N[C@H](C(N)=O)CSCCC6=O)nn3)C(N)=O)NC1=O)C(=O)CCSC[C@H](NC(=O)[C@H](C)NC(C)=O)C(=O)N[C@@H]([C@@H](C)CC)C(=O)N[C@@H](CCC(=O)O)C(=O)N[C@@H](CCC(=O)O)C(=O)NCC(=O)N[C@@H](CCC(N)=O)C(=O)N[C@@H](Cc1ccc(O)cc1)C(=O)N2 | Nectin-4 | binding, SPR | Kd | 1.8 nM |
| CC(=O)Nc1sc(C)c(C)c1CN1CCc2ccccc2C1 | PFF0160c E182D | enzyme activity, inhibitor, absorbance | IC50 | 1940 nM |
| CCCC[C@@H]1NC(=O)[C@H](Cc2ccc(O)cc2)NC(=O)[C@@H]2CCCN2C(=O)[C@H](CC(N)=O)NC(=O)[C@H](C)NC(=O)[C@H](Cc2ccccc2)NC(=O)[C@@H]2CSCCC(=O)N3CN(CN(C3)C(=O)CCSC[C@H](NC(C)=O)C(=O)N[C@@H](CC(C)(C)C)C(=O)N3CCC[C@H]3C(=O)N[C@@H](CCC(=O)O)C(=O)N[C@H](CCCCNC(=O)CCc3cn(CCOCCOCCOCCOCCOCCC(=O)N[C@H]4CSCCC(=O)N5CN6CN(C5)C(=O)CCSC[C@H](NC(=O)[C@@H](CC(=O)O)NC(=O)[C@H](Cc5cccc7ccccc57)NC(=O)[C@@H]5CCCN5C4=O)C(=O)N[C@@H](CCSC)C(=O)N[C@@H](CCCCNC(=N)N)C(=O)N[C@@H](CC(=O)O)C(=O)N[C@@H](Cc4c[nH]c5ccccc45)C(=O)N[C@@H](CO)C(=O)N[C@@H]([C@@H](C)O)C(=O)N4CCC[C@H]4C(=O)N4C[C@H](O)C[C@H]4C(=O)N[C@@H](Cc4c[nH]c5ccccc45)C(=O)N[C@H](C(N)=O)CSCCC6=O)nn3)C(=O)N3CCC[C@H]3C(=O)N[C@@H](Cc3ccc(O)cc3)C(=O)N2)C(=O)CCSC[C@@H](C(N)=O)NC1=O | Nectin-4 | binding, SPR | Kd | 1.4 nM |
| CCn1cc(C(=O)NC2CCNCC2)n(Cc2ccccc2)c1=O | PFF0160c E182D | enzyme activity, inhibitor, absorbance | IC50 | 8940 nM |
| O=C(N[C@H]1C=C[C@@]2(O)[C@H]3Cc4ccc(O)c5c4[C@@]2(CCN3CC2CC2)[C@H]1O5)c1c[nH]c2ccncc12 | Oprm1 | ligand displacement, radioligand | Ki | 0.7 nM |
| CCCC[C@@H]1NC(=O)[C@H](Cc2ccc(O)cc2)NC(=O)[C@@H]2CCCN2C(=O)[C@H](CC(=O)O)NC(=O)[C@H](C)NC(=O)[C@H](Cc2ccccc2)NC(=O)[C@@H]2CSCCC(=O)N3CN(CN(C3)C(=O)CCSC[C@@H](C(=O)N[C@@H](C)C(N)=O)NC1=O)C(=O)CCSC[C@H](NC(C)=O)C(=O)N[C@@H](CC(C)(C)C)C(=O)N1CCC[C@H]1C(=O)N[C@@H](CCC(=O)O)C(=O)N[C@H](CCCCNC(=O)CCc1cn(CCOCCOCCOCCOCCOCCC(=O)NCCCC[C@H]3NC(=O)[C@H](Cc4cccc5ccccc45)NC(=O)[C@@H]4CCCN4C(=O)[C@@H](NC(C)=O)CSCCC(=O)N4CN5CN(C4)C(=O)CCSC[C@H](NC3=O)C(=O)N[C@@H](CCSC)C(=O)N[C@@H](CCCCNC(=N)N)C(=O)N[C@@H](CC(=O)O)C(=O)N[C@@H](Cc3c[nH]c4ccccc34)C(=O)N[C@@H](CO)C(=O)N[C@@H]([C@@H](C)O)C(=O)N3CCC[C@H]3C(=O)N3C[C@H](O)C[C@H]3C(=O)N[C@@H](Cc3c[nH]c4ccccc34)C(=O)N[C@H](C(N)=O)CSCCC5=O)nn1)C(=O)N1CCC[C@H]1C(=O)N[C@@H](Cc1ccc(O)cc1)C(=O)N2 | Nectin-4 | binding, SPR | Kd | 1.3 nM |
| O=C(N[C@@H]1C=C[C@@]2(O)[C@H]3Cc4ccc(O)c5c4[C@@]2(CCN3CC2CC2)[C@H]1O5)c1c[nH]c2ncccc12 | Oprm1 | ligand displacement, radioligand | Ki | 0.28 nM |
| Fc1ccc([C@@H]2CCNC[C@H]2COc2ccc3c(c2)OCO3)cc1 | SIGMAR1 | ligand displacement, radioligand | Ki | 365 nM |
| Cc1noc(-c2cccs2)c1C(=O)NCCc1cccc(Cl)c1 | PFF0160c | enzyme activity, inhibitor, absorbance | IC50 | 689 nM |
| CCCC[C@@H]1NC(=O)[C@H](Cc2ccc(O)cc2)NC(=O)[C@@H]2CCCN2C(=O)[C@H](CC(=O)O)NC(=O)[C@H](C)NC(=O)[C@H](Cc2ccccc2)NC(=O)[C@@H]2CSCCC(=O)N3CN(CN(C3)C(=O)CCSC[C@H](NC(C)=O)C(=O)N[C@@H](CC(C)(C)C)C(=O)N3CCC[C@H]3C(=O)N[C@@H](CCC(=O)O)C(=O)N[C@H](CCCCNC(=O)CCc3cn(CCOCCOCCOCCN(CCOCCOCCOCCC(=O)N[C@H]4CSCCC(=O)N5CN6CN(C5)C(=O)CCSC[C@H](NC(=O)[C@@H](CC(=O)O)NC(=O)[C@H](Cc5cccc7ccccc57)NC(=O)[C@@H]5CCCN5C4=O)C(=O)N[C@@H](CCSC)C(=O)N[C@@H](CCCCNC(=N)N)C(=O)N[C@@H](CC(=O)O)C(=O)N[C@@H](Cc4c[nH]c5ccccc45)C(=O)N[C@@H](CO)C(=O)N[C@@H]([C@@H](C)O)C(=O)N4CCC[C@H]4C(=O)N4C[C@H](O)C[C@H]4C(=O)N[C@@H](Cc4c[nH]c5ccccc45)C(=O)N[C@H](C(N)=O)CSCCC6=O)CCOCCOCCOCCn4cc(CCC(=O)NCCCC[C@H]5NC(=O)[C@H](CCC(=O)O)NC(=O)[C@@H]6CCCN6C(=O)[C@H](CC(C)(C)C)NC(=O)[C@@H](NC(C)=O)CSCCC(=O)N6CN7CN(C6)C(=O)CCSC[C@H](NC(=O)[C@H](Cc6ccc(O)cc6)NC(=O)[C@@H]6CCCN6C5=O)C(=O)N[C@@H](Cc5ccccc5)C(=O)N[C@@H](C)C(=O)N[C@@H](CC(=O)O)C(=O)N5CCC[C@H]5C(=O)N[C@@H](Cc5ccc(O)cc5)C(=O)N[C@@H](CCCC)C(=O)NCCSCCC7=O)nn4)nn3)C(=O)N3CCC[C@H]3C(=O)N[C@@H](Cc3ccc(O)cc3)C(=O)N2)C(=O)CCSCCNC1=O | Nectin-4 | binding, SPR | Kd | 2.8 nM |
| COc1cc2nc(N3CCCN(C)CC3)nc(NC3CCN(Cc4ccccc4)CC3)c2cc1OC | SIGMAR1 | ligand displacement, radioligand | Ki | > 10000 nM |
| CC(C)C(NC(=O)Cc1cccc2ccccc12)C(=O)Nc1cccc(C#N)c1 (stereo not drawn) | PFF0160c | enzyme activity, inhibitor, absorbance | IC50 | 1550 nM |
| CCCC[C@@H]1NC(=O)[C@H](Cc2ccc(O)cc2)NC(=O)[C@@H]2CCCN2C(=O)[C@H](CCC(=O)O)NC(=O)[C@H](C)NC(=O)[C@H](Cc2ccccc2)NC(=O)[C@@H]2CSCCC(=O)N3CN(CN(C3)C(=O)CCSC[C@H](NC(C)=O)C(=O)N[C@@H](CC(C)(C)C)C(=O)N3CCC[C@H]3C(=O)N[C@@H](CCC(=O)O)C(=O)N[C@H](CCCCNC(=O)CCc3cn(CCOCCOCCOCCOCCOCCC(=O)N[C@H]4CSCCC(=O)N5CN6CN(C5)C(=O)CCSC[C@H](NC(=O)[C@@H](CC(=O)O)NC(=O)[C@H](Cc5cccc7ccccc57)NC(=O)[C@@H]5CCCN5C4=O)C(=O)N[C@@H](CCSC)C(=O)N[C@@H](CCCCNC(=N)N)C(=O)N[C@@H](CC(=O)O)C(=O)N[C@@H](Cc4c[nH]c5ccccc45)C(=O)N[C@@H](CO)C(=O)N[C@@H]([C@@H](C)O)C(=O)N4CCC[C@H]4C(=O)N4C[C@H](O)C[C@H]4C(=O)N[C@@H](Cc4c[nH]c5ccccc45)C(=O)N[C@H](C(N)=O)CSCCC6=O)nn3)C(=O)N3CCC[C@H]3C(=O)N[C@@H](Cc3ccc(O)cc3)C(=O)N2)C(=O)CCSC[C@@H](C(N)=O)NC1=O | Nectin-4 | binding, SPR | Kd | 2.5 nM |
| O=C(N[C@H]1C=C[C@@]2(O)[C@H]3Cc4ccc(O)c5c4[C@@]2(CCN3CC2CC2)[C@H]1O5)c1c[nH]c2cnccc12 | Oprm1 | ligand displacement, radioligand | Ki | 1.16 nM |
